Data: ChEMBL document CHEMBL1156338 (J Med Chem, 2010)
Calls of active or inactive are those of the source. No cut-off for these calls is given here.

Key:
[1] = Trough plasma concentration in porcine type 2 collagen-induced arthritis Lewis rat model at 0.01 to 1 mg/kg, po after 24 hrs; assay type: ADME, organism-based; set-up: dose 0.01-1 mg/kg, route oral
Rattus norvegicus [2] = experiment: Antiarthritic activity against porcine type 2 collagen-induced arthritis in po dosed Lewis rat model assessed as reduction of paw swelling administered qd for 7 days relative to control; assay type: functional
Procedure, shortened: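 Arthritis induced by intradermal porcine type II collagen emulsified 1:1 in incomplete Freund's adjuvant; rats grouped at disease onset (day 0, 10-12 days after immunization). Oral dosing once daily for 7 days in vehicle 15% HPBCD, 1% HPMC, 1% Pluronic F68, pH 2.2.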

[3] = Volume of distribution at steady state in Sprague-Dawley rat at 2 mg/kg, iv; assay type: ADME, organism-based; set-up: dose 2 mg/kg, route intravenous; details: in vivo, read-out: Vdss
[4] = biological target: T1, Nuclear receptor subfamily 1 group I member 2 (Homo sapiens, UniProt O75469); experiment: Transactivation of human PXR expressed in HepG2 cells at 10 uM after 24 hrs by luciferase reporter gene assay relative to rifampin; assay type: cell-based; details: hepg2, 24 h
T1 sequence (O75469 whole entry): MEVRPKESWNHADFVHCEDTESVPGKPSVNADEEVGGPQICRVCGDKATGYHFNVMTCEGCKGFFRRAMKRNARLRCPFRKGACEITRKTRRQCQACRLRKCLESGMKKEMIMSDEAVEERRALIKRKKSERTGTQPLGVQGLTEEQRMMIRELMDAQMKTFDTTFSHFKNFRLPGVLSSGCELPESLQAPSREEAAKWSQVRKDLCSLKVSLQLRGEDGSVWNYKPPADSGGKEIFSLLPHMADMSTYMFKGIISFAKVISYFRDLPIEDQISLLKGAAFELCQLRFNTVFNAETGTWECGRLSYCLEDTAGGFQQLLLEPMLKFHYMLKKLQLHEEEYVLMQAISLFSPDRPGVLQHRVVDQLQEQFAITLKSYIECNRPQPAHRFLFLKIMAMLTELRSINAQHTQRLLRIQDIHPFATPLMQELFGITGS
Procedure, shortened: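 HepG2 cells transfected with a CYP3A4-promoter luciferase reporter and human PXR cDNA. Compound added from DMSO stocks to final 2 and 10 μM in buffer and incubated 24 h. Luciferase activity read by chemiluminescence and reported as percent of the rifampin (10 μM) positive control.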

[5] = Clearance in Sprague-Dawley rat at 2 mg/kg, iv; assay type: ADME, organism-based; set-up: dose 2 mg/kg, route intravenous; details: in vivo
Cytochrome P450 3A4 = Cytochrome P450 3A4 (Homo sapiens, UniProt P08684); experiment: Inhibition of CYP3A4 in human liver microsomes; assay type: ADME, Microsome
Sequence of Cytochrome P450 3A4 (P08684 whole entry): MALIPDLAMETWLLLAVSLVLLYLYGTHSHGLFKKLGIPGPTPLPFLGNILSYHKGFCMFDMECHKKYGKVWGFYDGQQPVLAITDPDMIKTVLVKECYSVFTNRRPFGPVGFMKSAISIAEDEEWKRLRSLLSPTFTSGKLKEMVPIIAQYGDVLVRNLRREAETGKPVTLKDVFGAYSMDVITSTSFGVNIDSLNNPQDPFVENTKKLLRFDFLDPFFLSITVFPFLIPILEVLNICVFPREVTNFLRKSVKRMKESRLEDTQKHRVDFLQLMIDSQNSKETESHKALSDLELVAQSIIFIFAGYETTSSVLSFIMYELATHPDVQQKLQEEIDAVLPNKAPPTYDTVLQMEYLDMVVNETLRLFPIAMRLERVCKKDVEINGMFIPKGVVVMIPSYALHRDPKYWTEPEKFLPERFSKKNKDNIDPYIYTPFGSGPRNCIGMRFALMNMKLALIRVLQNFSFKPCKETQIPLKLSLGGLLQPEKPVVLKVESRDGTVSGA

THP-1 = experiment: Inhibition of LPS-induced TNFalpha production in human THP1 cells after 3 hrs; assay type: functional, cell-based; details: Homo sapiens, THP-1, 3 h; read-out: IC50
Procedure, shortened: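 THP-1 cells at 1.5 x 10^6/mL in RPMI 1640, 10% heat-inactivated FBS, NEAA, 30 μM βME. 3-fold serial compound dilutions in DMSO, then LPS stimulation for 3 h at 37 C, 5% CO2. Secreted TNF-alpha read by electrochemiluminescent immunoassay; percent of DMSO control; IC50 is the mean of at least three independent curves.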

Cytochrome P450 1A2 = biological target: T2, Cytochrome P450 1A2 (Homo sapiens, UniProt P05177); experiment: Induction of CYP1A2 in human hepatocytes at 25 uM; assay type: ADME, cell-based, Hepatocyte
T2 sequence (P05177 whole entry): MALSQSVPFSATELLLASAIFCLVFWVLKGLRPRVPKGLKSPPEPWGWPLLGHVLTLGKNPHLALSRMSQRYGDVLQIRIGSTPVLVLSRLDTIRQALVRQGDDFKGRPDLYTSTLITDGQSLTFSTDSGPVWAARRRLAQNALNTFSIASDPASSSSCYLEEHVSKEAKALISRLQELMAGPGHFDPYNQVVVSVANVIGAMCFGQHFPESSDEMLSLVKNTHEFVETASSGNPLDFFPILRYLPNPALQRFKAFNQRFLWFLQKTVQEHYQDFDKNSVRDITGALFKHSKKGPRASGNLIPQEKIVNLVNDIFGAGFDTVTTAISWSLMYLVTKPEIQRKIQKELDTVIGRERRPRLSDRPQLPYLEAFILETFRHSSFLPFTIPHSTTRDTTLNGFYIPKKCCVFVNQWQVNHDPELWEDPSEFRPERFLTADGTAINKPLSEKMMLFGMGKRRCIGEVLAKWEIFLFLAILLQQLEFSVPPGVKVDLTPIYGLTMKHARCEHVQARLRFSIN

in vitro = details: human, Caco-2
[6] = Oral bioavailability in Sprague-Dawley rat at 2 mg/kg; assay type: ADME, organism-based; details: in vivo
[7] = biological target: Mitogen-activated protein kinase 11 (Homo sapiens, UniProt Q15759); experiment: Binding affinity to p38beta
Sequence of Mitogen-activated protein kinase 11 (Q15759 whole entry): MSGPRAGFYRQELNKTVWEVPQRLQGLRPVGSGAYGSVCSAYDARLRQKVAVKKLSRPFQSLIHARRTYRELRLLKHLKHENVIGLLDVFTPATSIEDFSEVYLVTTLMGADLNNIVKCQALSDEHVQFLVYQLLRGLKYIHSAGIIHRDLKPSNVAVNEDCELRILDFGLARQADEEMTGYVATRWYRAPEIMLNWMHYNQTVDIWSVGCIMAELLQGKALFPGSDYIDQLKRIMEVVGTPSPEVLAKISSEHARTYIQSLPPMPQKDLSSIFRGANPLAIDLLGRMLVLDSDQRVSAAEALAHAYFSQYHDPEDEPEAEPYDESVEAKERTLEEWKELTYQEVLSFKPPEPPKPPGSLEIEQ

Blood = experiment: Inhibition of IL-8 production in TNFalpha challenged human whole blood after 16 to 18 hrs; assay type: functional, tissue-based; details: Homo sapiens, Blood; read-out: IC50
Procedure, shortened: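 Heparinized blood from healthy nonmedicated donors, 50% final in RPMI 1640 with 10% human AB serum. Ten-point compound titration preincubated 1 h at 37 C, 5% CO2, then TNF-alpha 1 nM final added for 16-18 h. Plasma IL-8 measured by electrochemiluminescent antibody sandwich assay; IC50 is the mean of at least three independent dose-response curves.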

[8] = Half life in Sprague-Dawley rat at 2 mg/kg, iv; assay type: ADME, organism-based; set-up: dose 2 mg/kg, route intravenous; details: in vivo
Rattus norvegicus [9] = experiment: Antiarthritic activity against porcine type 2 collagen-induced arthritis Lewis rat model assessed as area under the paw swelling curve at 0.01 to 1 mg/kg, po relative to control; assay type: functional, organism-based
Procedure, shortened: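 Lewis rats immunized by intradermal porcine type II collagen emulsified 1:1 in incomplete Freund's adjuvant. Grouped at disease onset (day 0, 10-12 days post-immunization). Oral dosing once daily for 7 days in 15% HPBCD, 1% HPMC, 1% Pluronic F68, pH 2.2. Paw diameter measured daily days 0-7.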

Rattus norvegicus [10] = experiment: Inhibition of MAPKAP2 phosphorylation in porcine type 2 collagen-induced arthritis Lewis rat ankles at 0.01 to 1 mg/kg, po by Western blotting; assay type: functional; details: dose mg/kg 0.01-1
Procedure, shortened: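 Oral dosing once daily for 7 days in collagen-induced arthritic Lewis rats, vehicle 15% HPBCD, 1% HPMC, 1% Pluronic F68, pH 2.2. Ankles (n = 2/group) frozen at sacrifice, pulverized and lysed; 15 μg protein per lane for Western blot with phospho-MK2 antibody. Signal normalized to Akt and expressed as percent of vehicle-treated arthritic control.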

[11] = biological target: T3, Mitogen-activated protein kinase 13 (Homo sapiens, UniProt O15264); experiment: Inhibition of p38delta
T3 sequence (O15264 whole entry): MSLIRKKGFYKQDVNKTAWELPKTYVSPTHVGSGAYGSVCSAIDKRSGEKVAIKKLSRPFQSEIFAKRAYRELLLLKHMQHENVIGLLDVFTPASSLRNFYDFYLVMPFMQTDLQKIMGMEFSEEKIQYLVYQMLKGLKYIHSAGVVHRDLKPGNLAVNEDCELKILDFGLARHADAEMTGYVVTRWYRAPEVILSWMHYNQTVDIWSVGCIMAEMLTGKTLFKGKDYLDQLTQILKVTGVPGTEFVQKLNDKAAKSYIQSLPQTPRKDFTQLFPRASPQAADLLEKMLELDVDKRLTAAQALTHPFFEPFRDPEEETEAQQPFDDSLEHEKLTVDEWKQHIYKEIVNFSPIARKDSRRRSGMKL

Cc1ccc(C(=O)NC2CC2)cc1-c1cc2cnn(-c3c(F)cccc3F)c2n(C)c1=O
concentration at 24 h [1]: 4.4 nM | Activity (Rattus norvegicus [2]): Dose-dependent effect | ED50 (Rattus norvegicus [2]; 168 h): ≤ 0.01 mg/kg | Vd [3]: 0.837 L/kg | Activity [4]: 13% | clearance [5]: 3.67 mL/min/kg | IC50 (Cytochrome P450 3A4): > 25000 nM | IC50 (THP-1): 0.6 nM | Activity (Cytochrome P450 1A2): Not Active | Papp B→A (in vitro): 27 ×10⁻⁶ cm/s | bioavailability [6]: 43% | Kd [7]: 0.67 nM | IC50 (Blood): 1.7 nM | half-life [8]: 2.7 h | Activity (Rattus norvegicus [9]): Active | ED50 (Rattus norvegicus [10]): ≤ 0.01 mg/kg | Ki [11]: 2100 nM
